Experiments:
A549 [1] = assay: In vitro rate of inhibition of A-549 tumor cell growth at 10E-4 mol/L; format: functional, Homo sapiens; details: at 100 µM
A549 [2] = assay: In vitro rate of inhibition of A-549 tumor cell growth at 10E-8 mol/L; format: functional, Homo sapiens; details: at 0.01 µM
Bel-7402 [3] = assay: Rate of inhibition of Bel-7402 tumor cell growth at a concentration of 1.25 uM; format: functional, Homo sapiens
Bel-7402 [4] = assay: Rate of inhibition of Bel-7402 tumor cell growth at a concentration of 2.5 uM; format: functional, Homo sapiens
A549 [5] = assay: In vitro rate of inhibition of A-549 tumor cell growth at 10E-5 mol/L; format: functional, Homo sapiens; details: at 10 µM
MCF7 [6] = assay: Rate of inhibition of MCF-7 tumor cell growth at a concentration of 1.0 uM; format: functional, Homo sapiens
P388 [7] = assay: In vitro rate of inhibition of P388 tumor cell growth at 10E-5 mol/L; format: functional, Mus musculus; details: at 10 µM
A549 [8] = assay: Rate of inhibition of A-549 tumor cell growth at a concentration of 0.0625 uM; format: functional, Homo sapiens
Procedure, shortened: (§1)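 A-549 tumour cell growth inhibition was measured in vitro by the SRB (sulforhodamine B) method.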

P388 [9] = assay: Rate of inhibition of P388 tumor cell growth at a concentration of 0.781 uM; format: functional, Mus musculus
Procedure, shortened: (§2)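 P-388 tumour cell growth inhibition was read out in vitro by the MTT method.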

A549 [10] = assay: Rate of inhibition of A-549 tumor cell growth at a concentration of 0.125 uM; format: functional, Homo sapiens; procedure, shortened: as §1
P388 [11] = assay: In vitro rate of inhibition of P388 tumor cell growth at 10E-7 mol/L; format: functional, Mus musculus; details: at 0.1 µM
Bel-7402 [12] = assay: Rate of inhibition of Bel-7402 tumor cell growth at a concentration of 0.625 uM; format: functional, Homo sapiens
P388 [13] = assay: Rate of inhibition of P388 tumor cell growth at a concentration of 3.125 uM; format: functional, Mus musculus; procedure, shortened: as §2
A549 [14] = assay: Rate of inhibition of A-549 tumor cell growth at a concentration of 0.5 uM; format: functional, Homo sapiens; procedure, shortened: as §1
P388 [15] = assay: In vitro rate of inhibition of P388 tumor cell growth at 10E-6 mol/L; format: functional, Mus musculus; details: at 1 µM
Bel-7402 [16] = assay: Inhibitory concentration of compound against Bel-7402 cell line; format: functional, cell-based; details: Homo sapiens
P388 [17] = assay: Rate of inhibition of P388 tumor cell growth at a concentration of […] uM; format: functional, Mus musculus; procedure, shortened: as §2
P388 [18] = assay: Rate of inhibition of P388 tumor cell growth at a concentration of 0.195 uM; format: functional, Mus musculus; procedure, shortened: as §2
Bel-7402 [19] = assay: Rate of inhibition of Bel-7402 tumor cell growth at a concentration of 0.313 uM; format: functional, Homo sapiens
A549 [20] = assay: Rate of inhibition of A-549 tumor cell growth at a concentration of 0.25 uM; format: functional, Homo sapiens; procedure, shortened: as §1
P388 [21] = assay: Rate of inhibition of P388 tumor cell growth at a concentration of 1.563 uM; format: functional, Mus musculus; procedure, shortened: as §2
P388 [22] = assay: Inhibitory concentration of compound against P388 tumor cell growth; format: functional, cell-based; details: Mus musculus; procedure, shortened: as §2
MCF7 [23] = assay: Rate of inhibition of MCF-7 tumor cell growth at a concentration of 0.5 uM; format: functional, Homo sapiens
P388 [24] = assay: In vitro rate of inhibition of P388 tumor cell growth at 10E-8 mol/L; format: functional, Mus musculus; details: at 0.01 µM
A549 [25] = assay: In vitro rate of inhibition of A-549 tumor cell growth at 10E-7 mol/L; format: functional, Homo sapiens; details: at 0.1 µM
Bel-7402 [26] = assay: Rate of inhibition of Bel-7402 tumor cell growth at a concentration of 5.0 uM; format: functional, Homo sapiens
A549 [27] = assay: Inhibitory concentration of compound against A-549 cell line; format: functional, cell-based; details: Homo sapiens; procedure, shortened: as §1
A549 [28] = assay: Rate of inhibition of A-549 tumor cell growth at a concentration of 1 uM; format: functional, Homo sapiens; procedure, shortened: as §1
MCF7 [29] = assay: Rate of inhibition of MCF-7 tumor cell growth at a concentration of 0.25 uM; format: functional, Homo sapiens
MCF7 [30] = assay: Inhibitory concentration of compound against MCF-7 cell line; format: functional, cell-based; details: Homo sapiens
MCF7 [31] = assay: Rate of inhibition of MCF-7 tumor cell growth at a concentration of 0.125 uM; format: functional, Homo sapiens
P388 [32] = assay: In vitro rate of inhibition of P388 tumor cell growth at 10E-4 mol/L; format: functional, Mus musculus; details: at 100 µM
A549 [33] = assay: In vitro rate of inhibition of A-549 tumor cell growth at 10E-6 mol/L; format: functional, Homo sapiens; details: at 1 µM

CC1=NN(C(=O)Nc2cccc(C)c2)C(C)=NN1C(=O)Nc1cccc(C)c1
Rate of inhibition (A549 [1]): 84.8%
Rate of inhibition (A549 [2]): 80.3%
Rate of inhibition (Bel-7402 [3]): 77.8%
Rate of inhibition (Bel-7402 [4]): 89%
Rate of inhibition (A549 [5]): 83.3%
Rate of inhibition (MCF7 [6]): 71.2%
Rate of inhibition (P388 [7]): 96.8%
Rate of inhibition (A549 [8]): 0%
Rate of inhibition (P388 [9]): 83.1%
Rate of inhibition (A549 [10]): 0%
Rate of inhibition (P388 [11]): 96.8%
Rate of inhibition (Bel-7402 [12]): 54.2%
Rate of inhibition (P388 [13]): 97.3%
Rate of inhibition (A549 [14]): 36.6%
Rate of inhibition (P388 [15]): 98.4%
IC50 (Bel-7402 [16]): 600 nM
Rate of inhibition (P388 [17]): 55.4%
Rate of inhibition (P388 [18]): 2.3%
Rate of inhibition (Bel-7402 [19]): 27.4%
Rate of inhibition (A549 [20]): 0%
Rate of inhibition (P388 [21]): 91.1%
IC50 (P388 [22]): 600 nM
Rate of inhibition (MCF7 [23]): 64.3%
Rate of inhibition (P388 [24]): 96.8%
Rate of inhibition (A549 [25]): 81.8%
Rate of inhibition (Bel-7402 [26]): 87.8%
IC50 (A549 [27]): 700 nM
Rate of inhibition (A549 [28]): 93.6%
Rate of inhibition (MCF7 [29]): 35.7%
IC50 (MCF7 [30]): 500 nM
Rate of inhibition (MCF7 [31]): 1.1%
Rate of inhibition (P388 [32]): 96.8%
Rate of inhibition (A549 [33]): 80.3%

CCCC1=NN(C(=O)Nc2cccc(Cl)c2)C(CCC)=NN1C(=O)Nc1cccc(Cl)c1
Rate of inhibition (A549 [1]): 91.3%
Rate of inhibition (A549 [2]): 0%
Rate of inhibition (A549 [5]): 88.4%
Rate of inhibition (P388 [7]): 58.7%
Rate of inhibition (P388 [11]): 0%
Rate of inhibition (P388 [15]): 0%
Rate of inhibition (P388 [24]): 0%
Rate of inhibition (A549 [25]): 10.8%
Rate of inhibition (P388 [32]): 84.4%
Rate of inhibition (A549 [33]): 59.6%

CCCC1=NN(C(=O)OCC)C(CCC)N=N1 (stereo not drawn)
Rate of inhibition (A549 [1]): 12.5%
Rate of inhibition (A549 [2]): 0%
Rate of inhibition (A549 [5]): 0%
Rate of inhibition (P388 [7]): 15%
Rate of inhibition (P388 [11]): 5%
Rate of inhibition (P388 [15]): 2.2%
Rate of inhibition (P388 [24]): 3.6%
Rate of inhibition (A549 [25]): 0%
Rate of inhibition (P388 [32]): 35.4%
Rate of inhibition (A549 [33]): 0%

CCOC(=O)c1cccc(NC(=O)N2N=C(C)N(C(=O)Nc3cccc(C(=O)OCC)c3)N=C2C)c1
Rate of inhibition (A549 [1]): 67%
Rate of inhibition (A549 [2]): 1.1%
Rate of inhibition (A549 [5]): 12.5%
Rate of inhibition (P388 [7]): 0%
Rate of inhibition (P388 [11]): 0%
Rate of inhibition (P388 [15]): 0%
Rate of inhibition (P388 [24]): 0%
Rate of inhibition (A549 [25]): 5.7%
Rate of inhibition (P388 [32]): 46.3%
Rate of inhibition (A549 [33]): 6.8%

CC1=NN(C(=O)Nc2cccc3ccccc23)C(C)=NN1C(=O)Nc1cccc2ccccc12
Rate of inhibition (A549 [1]): 56.6%
Rate of inhibition (A549 [2]): 4.4%
Rate of inhibition (A549 [5]): 16.9%
Rate of inhibition (P388 [7]): 6.3%
Rate of inhibition (P388 [11]): 0%
Rate of inhibition (P388 [15]): 0%
Rate of inhibition (P388 [24]): 0%
Rate of inhibition (A549 [25]): 10%
Rate of inhibition (P388 [32]): 60.5%
Rate of inhibition (A549 [33]): 9.1%

CC1=NN(C(=O)OCc2ccccc2)C(C)N=N1 (stereo not drawn)
Rate of inhibition (A549 [1]): 0%
Rate of inhibition (A549 [2]): 0%
Rate of inhibition (A549 [5]): 0%
Rate of inhibition (P388 [7]): 3%
Rate of inhibition (P388 [11]): 2.3%
Rate of inhibition (P388 [15]): 2%
Rate of inhibition (P388 [24]): 1%
Rate of inhibition (A549 [25]): 0%
Rate of inhibition (P388 [32]): 24.1%
Rate of inhibition (A549 [33]): 0%

— ChEMBL document CHEMBL1147590, “Synthesis and antitumor activity of s-tetrazine derivatives” (Bioorg Med Chem Lett, 2004)
